Experimental data reported in paper PMC3817951 (Journal of immunology (Baltimore, Md. : 1950), 2013).
Where “and” joins values, the source holds several entries; their conditions need not be identical. Equal values may be shown once. Entries after “also recorded” stand apart in the source; their conditions may differ. Read-outs that look alike come from different tables or passages of the source.

What was measured:
TCR = assay: Surface plasmon resonance: TCR binding to mCD1d-glycolipid complexes; design: species or system mouse; conditions: for Kd: SPR, TCR towards glycolipid presented by mCD1d, 25°C, Langmuir 1:1 model
How it was run: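 Biotinylated birA-tagged mouse CD1d loaded overnight with 6-fold molar excess glycolipid (DMSO stock 1 mg/ml). 500–600 RU of complex captured on streptavidin chip. TCR injected at 0.0156–2 μM in 10 mM Hepes, 150 mM NaCl, 3 mM EDTA, pH 7.4, for 1.5–3 min. Dissociation 45 min at 25°C. Empty-CD1d reference subtracted, Langmuir 1:1 fit. Three runs, separate TCR preparations.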

[1] = system: murine iNKT hybridoma N38-2C12 (Vα14Vβ8.2b); assay: In vitro stimulation of iNKT hybridoma 2C12 with glycolipid pulsed BMDCs; assay type: cell-based, mouse; conditions: for IL-2 production (ELISA): BMDCs loaded 100 ng/ml for 20 h, co-culture with 2C12 for 16 hours
How it was run: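 Hybridoma kept in cDMEM (DMEM, 10% FCS, glutamine, pen/strep, 2-mercaptoethanol). BMDCs grown 10 days with GM-CSF, pulsed 20 h with 100 ng/ml glycolipid. 5×10^4 hybridoma cells plus 10^5 BMDCs at 37°C. Secreted IL-2 by ELISA at 16 h (n=6). Intracellular IL-2 at 4 h. TCRβ by flow at 24 h with CD45.1 BMDCs, gated CD45.2+CD45.1−7AAD−.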

iNKT cells [2] = assay type: in vivo, C57BL/6 mice; conditions: for serum IFN-γ levels / serum IL-12 levels: 16 hours after injection of 5 μg glycolipid (i.p.)
How it was run: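 C57BL/6 mice aged 5–12 weeks received 5 μg glycolipid i.p. in PBS. Glycolipid solubilised in PBS or vehicle (sucrose/deoxycholate/Tween 20), heated 20 min at 80°C, sonicated 10 min. Serum cytokines measured 16 h after injection. Mean ± s.e.m. of at least sixteen mice, pooled from two independent experiments.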

iNKT cells [3] = assay type: in vivo, C57BL/6 mice; conditions: for IFN-γ levels (Figure 2 panel b, IL-12 panel): at 16 hours
B16 melanoma cells = assay: B16 melanoma lung metastasis model; assay type: in vivo, mice; conditions: 10 000 BMDCs loaded with glycolipid
How it was run: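 C57BL/6 mice aged 5–12 weeks. B16 cells grown in advanced RPMI with 10% FCS, glutamine and pen/strep, lifted with cell dissociation buffer and washed twice. 2x10^5 or 4x10^5 cells were injected i.v. into the tail vein within 30 min of harvest. Glycolipid-pulsed BMDCs given i.v. (6x10^4 or 1x10^4). Mice killed at day 14 and lungs removed for scoring.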

[4] = system: spleen DCs (CD11c CD11b double positive); assay: Co-stimulatory marker expression on spleen DCs; assay type: in vivo, mouse
human iNKT cells = assay type: cell-based
How it was run: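 Sorted, expanded iNKT cells from healthy adult donors. Autologous PBMCs isolated by density centrifugation, incubated overnight with glycolipid (100 ng/ml), washed and irradiated (40 Gy). 5x10^4 iNKT cells cultured with 10^5 PBMCs in RPMI 1640 plus 10% human AB serum, pyruvate, non-essential amino acids and pen/strep. Supernatant cytokines at 24 h by cytometric bead array. Data pooled from two experiments, two donors.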

CD1d [5] = assay: Cellular assay of stability of the glycolipid-CD1d complex; assay type: cell-based, mouse; conditions: BMDCs loaded 100 ng/mL 20 hours, wash-off 4h to 48h
How it was run: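 BMDCs grown 10 days with GM-CSF, then pulsed 20 h with 100 ng/mL glycolipid and washed. Cells were held in medium for 4–48 h, and released glycolipid was washed off. They were then co-cultured with 2C12 hybridoma (5×10^4 hybridoma:10^5 BMDCs, cDMEM, 37°C). IL-2 in the medium, normalised to the 4 h point, indicates remaining loaded CD1d. Mean ± s.e.m., n=6.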

CD1d [6] = conditions: compared with CD1d-α-GalCer complexes; cited from earlier work
[7] = 600 000 glycolipid-pulsed BMDCs, at 16 and 24 hours
[8] = 600 000 glycolipid-pulsed BMDCs
[9] = 10 000 pulsed BMDCs, 16 hours, compared to NU-α-GalCer and α-GalCer
[10] = 100 ng/ml loading, 24hrs, compared to α-GalCer

CCCCCCCCCCCCCCCCCCCCCCCCCC(=O)N[C@@H](CO[C@H]1O[C@H](COC(=O)Nc2cccc3ccccc23)[C@H](O)[C@H](O)[C@H]1O)[C@H](O)[C@H](O)CCCCCCCCCCCCCC [NC-α-GalCer, α-GalCer-6″-(1-naphthyl)carbamate]
Kd (TCR): 37 nM and 37.1 nM
IL-2 production (ELISA) [1]: significantly differ from α-GalCer

CCCCCCCCCCCCCCCCCCCCCCCCCC(=O)N[C@@H](CO[C@H]1O[C@H](CNC(=O)Nc2cccc3ccccc23)[C@H](O)[C@H](O)[C@H]1O)[C@H](O)[C@H](O)CCCCCCCCCCCCCC [NU-α-GalCer, α-GalCer-6″-(1-naphthyl)urea]
serum IFN-γ levels (iNKT cells [2]): significantly lower; also recorded: comparable or slightly lower
serum IFN-γ levels (iNKT cells [3]; [7]): significantly higher compared to α-GalCer
IFN-γ levels (Figure 2 panel b, IL-12 panel) (iNKT cells [3]; [8]): significantly higher compared to α-GalCer
IL-2 production (ELISA) [1]: higher IL-2 levels; also recorded: significantly differ from α-GalCer
lung nodules / anti-metastatic activity (B16 melanoma cells): significantly stronger compared to α-GalCer

CCCCCCCCCCCCCCCCCCCCCCCCCC(=O)N[C@@H](CO[C@H]1O[C@H](CO)[C@H](O)[C@H](O)[C@H]1O)[C@H](O)[C@H](O)CCCCCCCCCCCCCC [α-GalCer, alpha galactosyl ceramide, reference compound]
Kd (TCR): 26 nM and 26.4 nM
serum IFN-γ levels (iNKT cells [2]): significantly lower
serum IL-12 levels (iNKT cells [2]): significantly lower
CD80 and CD86 expression ([4]; dendritic cell surface): induced upregulation of both CD80 and CD86

CCCCCCCCCCCCCCCCCCCCCCCCCC(=O)N[C@@H](CO[C@H]1O[C@H](COC(=O)Nc2ccncc2)[C@H](O)[C@H](O)[C@H]1O)[C@H](O)[C@H](O)CCCCCCCCCCCCCC [PyrC-α-GalCer, α-GalCer-6″-(pyridin-4-yl)carbamate]
Kd (TCR): 25 ± 3 nM
serum IL-12 levels (iNKT cells [2]): significantly higher IL-12 levels than NU-α-GalCer
increase of IL-12 levels (iNKT cells [2]; PyrC-α-GalCer administration, mode and comparator not stated at place): 10 fold
serum IFN-γ levels (iNKT cells [3]; [9]): significantly higher
serum IL-12 levels (iNKT cells [3]; [9]): significantly higher
serum IFN-γ levels (iNKT cells [3]; [7]): significantly higher compared to NU-α-GalCer
serum IL-12 levels (iNKT cells [3]; [7]): even after 24 hours markedly higher than for NU-α-GalCer; also recorded: significantly higher compared to NU-α-GalCer
course of IFN-γ level over time (iNKT cells [3]; glycolipid pulsed BMDCs, in contrast to 4ClPhC-α-GalCer and NU-α-GalCer): increased up to 24 hours after injection
IFN-γ production (human iNKT cells; [10]): slightly elevated
IL-4 production (human iNKT cells; [10]): less production
IL-12 production (human iNKT cells; [10]): slightly elevated
IL-13 production (human iNKT cells; [10]): less production
Th1-biased cytokine secretion (human iNKT cells; purified human iNKT cells, more IFN-γ and IL-12 and less IL-4 and IL-13 compared to α-GalCer): able to induce Th1-biased cytokine secretion
IL-2 production (ELISA) [1]: significantly differ from α-GalCer
lung nodules / anti-metastatic activity (B16 melanoma cells): superior in preventing tumor metastasis; also recorded: reduce the amount of noduli even significantly better
CD40 and OX40L expression ([4]; spleen DCs): induces early CD40 and OX40L upregulation

CCCCCCCCCCCCCCCCCCCCCCCCCC(=O)N[C@@H](CO[C@H]1O[C@H](COC(=O)Nc2ccc(Cl)cc2)[C@H](O)[C@H](O)[C@H]1O)[C@H](O)[C@H](O)CCCCCCCCCCCCCC [4ClPhC-α-GalCer, α-GalCer-6″-(4-chlorophenyl)carbamate]
reduced binding affinity (TCR; 49 nM vs. 25 nM): 2 fold
Kd (TCR): 49.3 ± 0.3 nM
serum IFN-γ levels (iNKT cells [3]; [7]): significantly higher compared to NU-α-GalCer
IFN-γ levels (Figure 2 panel b, IL-12 panel) (iNKT cells [3]; [8]): significantly higher compared to α-GalCer
IL-2 production (ELISA) [1]: significantly differ from α-GalCer

CCCCCCCCCCCCCCCCCCCCCCCCCC(=O)NC(CC1OC(CO)C(O)C(O)C1O)C(O)C(O)CCCCCCCCCCCCCC (stereo not drawn) [α-C-GalCer]
TCRβ expression ([1]; 2C12, 24 hours after coculture with glycolipid-pulsed CD45.1 BMDCs): clear TCRb downregulation
IL-2 production (ELISA) [1]: higher IL-2 levels
stability of glycolipid-CD1d complex (IL-2 normalized to 4 hours after wash off) (CD1d [5]): much slower decay compared to α-GalCer
half-life in vivo of complex with CD1d (CD1d [6]): much longer half-life in vivo
